The source of these data is ChEMBL document CHEMBL1649208, “High-throughput screening identifies three inhibitor classes of the telomere resolvase from the lyme disease spirochete” (Antimicrob Agents Chemother, 2009).

pIC50: −log10 of the molar value.

The target of experiment [1] is T1, Telomere resolvase ResT (Borrelia burgdorferi (strain ATCC 35210 / B31 / CIP 102532 / DSM4680)) (UniProt O50979).
T1 sequence (whole entry): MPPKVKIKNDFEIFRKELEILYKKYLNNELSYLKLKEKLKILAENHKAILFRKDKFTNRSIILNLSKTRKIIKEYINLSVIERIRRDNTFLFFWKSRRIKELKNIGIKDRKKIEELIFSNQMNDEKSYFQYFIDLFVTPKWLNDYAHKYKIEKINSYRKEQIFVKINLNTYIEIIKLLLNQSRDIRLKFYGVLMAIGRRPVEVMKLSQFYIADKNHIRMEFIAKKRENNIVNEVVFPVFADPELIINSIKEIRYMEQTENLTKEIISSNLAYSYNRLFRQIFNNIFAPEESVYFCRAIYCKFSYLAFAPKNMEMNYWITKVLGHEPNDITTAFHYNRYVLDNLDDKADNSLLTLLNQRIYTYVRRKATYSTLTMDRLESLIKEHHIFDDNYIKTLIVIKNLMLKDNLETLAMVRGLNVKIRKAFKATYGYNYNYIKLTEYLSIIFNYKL
In words: Inhibition of Borrelia burgdorferi telomere resolvase 164-449 sequence assessed as inhibition of DNA binding activity at 10 uM by electrophoretic mobility shift assay. Particulars: Borreliella burgdorferi. (In EMSA bound probe runs differently from free probe, usually more slowly.)

Experiment [2] has as its target T1, Telomere resolvase ResT (Borrelia burgdorferi (strain ATCC 35210 / B31 / CIP 102532 / DSM4680)). Description: Inhibition of Borrelia burgdorferi telomere resolvase assessed as DNA cleavage at 10 uM. The settings on record: Borreliella burgdorferi.
The target in a further experiment is T2, Telomere resolvase ResT (Borrelia burgdorferi (strain ATCC 35210 / B31 / CIP 102532 / DSM4680), UniProt O50979).
T2 sequence (O50979 whole entry): T1 sequence (whole entry)
Description: Inhibition of Borrelia burgdorferi telomere resolvase by gel-based telomere resolution assay. Also on record: species or system Borreliella burgdorferi.

Experiment [3] addresses T1, Telomere resolvase ResT (Borrelia burgdorferi (strain ATCC 35210 / B31 / CIP 102532 / DSM4680)). In words: Inhibition of Borrelia burgdorferi telomere resolvase assessed as inhibition of telomere resolution at 10 uM. Particulars: Borreliella burgdorferi.
The target is the same in experiment [4]. Description: Inhibition of Borrelia burgdorferi telomere resolvase assessed as reduction in DNA cleavage at 10 uM. Particulars: Borreliella burgdorferi. In a few lines: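 Cleavage-step assay with 5′-bridging phosphorothiolate oligonucleotide substrate (OGCB116+OGCB117), 5.4 nM, 32P-labeled. Recombinant ResT at 165 nM, 10% DMSO final, 25 mM Tris-HCl pH 8.5, 100 mM NaCl, 1 mM EDTA, 25% glycerol. 30 min at 30°C, stopped with 0.1% SDS. Covalent protein–DNA complex resolved on 5% SDS-polyacrylamide gel, phosphorimager. Expressed relative to ResT+DMSO control.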

By pIC50 is commonly meant the negative decadic logarithm of the IC50, by convention in mol/L. Read a low pIC50 as a high IC50. As usually defined, the inhibition is the drop in the measured response relative to a control, in per cent. Regarding `O=C(O)c1ccc(-c2nc(-c3ccc(-c4ccccc4)cc3)c(-c3ccc(-c4ccccc4)cc3)[nH]2)cc1`, the % binding relative to control in experiment [1] worked out at 33%. For the same compound, the % cleavage relative to control in experiment [2] was found to be 43%. Besides, the pIC50 against Telomere resolvase ResT is 5.02. Besides, the inhibition in experiment [3] was not below 70%.

`O=C(O)c1ccc2c3c(cccc13)C(=O)N(c1ccc(-c3nc4ccc(N5C(=O)c6cccc7c(C(=O)O)ccc(c67)C5=O)cc4[nH]3)cc1)C2=O`: the % binding relative to control in experiment [1] was determined as 16%. In addition, the % cleavage relative to control in experiment [2] was 65%. The pIC50 against Telomere resolvase ResT is 5.50. Also, in experiment [3], the inhibition was not below 70%.

`COc1cc(O)c2c(c1)oc(=O)c1c3cc(O)c(O)cc3oc21` [WEDELOLACTONE]: the values for the inhibition in experiment [4] and in experiment [3] were 6% and not below 70%, respectively. Further, the pIC50 on Telomere resolvase ResT was 5.06.

`C[C@H](CCC(=O)O)[C@H]1CC[C@H]2[C@@H]3CC[C@@H]4CCCC[C@]4(C)[C@H]3CC[C@@]12C`: the % binding relative to control in experiment [1] was determined as 14%. Moreover, the % cleavage relative to control in experiment [2] is 79%. The compound further showed a pIC50 at Telomere resolvase ResT of 5.71. The inhibition in experiment [3] was not below 70%.

With `O=C(O)CCCCCCCCCCCCC1C=CCC1` (centres undefined), the % binding relative to control in experiment [1] turned out to be 5%. In addition, the % cleavage relative to control in experiment [2] was found to be 75%. The compound also showed a pIC50 against Telomere resolvase ResT of 5.58. In experiment [3], the inhibition is not below 70%.
